Measured values: ChEMBL document CHEMBL5252510, “A Novel Potent Oral Series of VEGFR2 Inhibitors Abrogate Tumor Growth by Inhibiting Angiogenesis” (J Med Chem, 2016)

Key:
[1] = Dose normalized Cmax in Sprague-Dawley rat at 50 mg/kg, po measured upto 24 hrs by HPLC/UV analysis; format: ADME, organism-based; conditions: in vivo
In short: (§1)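 Female Sprague Dawley rats, 8 weeks old, catheterized. Oral suspension in 0.5 % carboxymethyl cellulose at 50 mg/kg, n=3. Bioavailability taken against 3 mg/kg iv. Plasma sampled 5 min–24 h. Cmax and AUC(0–∞) dose-normalized.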

[2] = tested on: BaF3; assay: Antiproliferative activity against mouse BaF3 cells assessed as cell growth inhibition measured after 72 hrs by Alamar Blue assay; conditions: BaF3, 72 h
[3] = tested on: B16-BL6; assay: Antitumor activity against mouse B16-BL6 cells implanted in C57BL/6jNpa mouse assessed as primary tumor growth inhibition at 3 mg/kg, po qd administered started on day 7 post implantation measured after 21 days relative to control; format: functional; conditions: time 7-21 day, read-out: TGI
In short: (§2)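 Female C57BL/6JNpa mice, 50000 B16/BL6 cells intradermally in both ear pinnae; primary tumor area (mm²) imaged days 7, 14, 21; randomized day 7 into groups of 5-6, oral dosing in PEG200 or PEG300 vehicle daily (or every 2 days) for 14 days; day 21 cervical lymph nodes weighed, metastasis lysates assayed for TIE-2 by ELISA; T/C ratios.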

[4] = tested on: BaF3; assay: Antiproliferative activity against mouse BaF3 cells expressing KIT D816V mutant assessed as cell growth inhibition measured after 72 hrs by Alamar Blue assay; conditions: BaF3, 72 h
[5] = tested on: BaF3; assay: Antiproliferative activity against mouse BaF3 cells expressing Tel-IGF-1R assessed as cell growth inhibition measured after 72 hrs by Alamar Blue assay; conditions: BaF3, 72 h
[6] = Toxicity in C57BL/6jNpa mouse harbouring mouse B16-BL6 cells assessed as effect on blood platelet count at 3 mg/kg, po qd administered started on day 7 post implantation measured after 21 days; format: organism-based; conditions: in vivo, 504 h, time 7-21 day
In short: (§3)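 Female C57BL/6JNpa mice received 50000 B16/BL6 cells intradermally in both ear pinnae. Randomized on day 7 into groups of 5–6, then dosed 3 mg/kg p.o. daily in PEG200/PEG300 for 14 days. Behavior and well-being were observed. On day 21, blood was analysed for platelet, red and white cell counts and hematocrit.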

[7] = Toxicity in C57BL/6jNpa mouse harbouring mouse B16-BL6 cells assessed as effect on spleen weight at 3 mg/kg, po qd administered started on day 7 post implantation measured after 21 days; format: organism-based; conditions: in vivo, 504 h, time 7-21 day
In short: (§4)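 B16/BL6 melanoma cells (50000) injected intradermally into dorsal pinna of both ears of female mice (18–20 g). Randomized on day 7 into groups of 5-6 by primary tumor size, then dosed orally once daily for 14 days in PEG300 or PEG200. Sacrificed day 21; blood analysed directly for platelets, red and white cell counts, hematocrit. Body and spleen weight recorded versus healthy naive mouse.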

[8] = tested on: BaF3; assay: Antiproliferative activity against mouse BaF3 cells expressing PTC3-RET assessed as cell growth inhibition measured after 72 hrs by Alamar Blue assay; conditions: BaF3, 72 h
[9] = Clearance in Sprague-Dawley rat at 3 mg/kg, iv measured upto 24 hrs by HPLC/UV analysis; format: ADME, organism-based; conditions: in vivo
In short: (§5)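 Female Sprague Dawley rats, 8 weeks old, catheterized in the jugular vein and femoral artery, recovered 96 h. IV dose 3 mg/kg in ethanol/NMP/PEG400/5 % glucose (10/10/50/30). n=2. Plasma sampled at 5, 15, 30 min and 1, 2, 4, 6, 8, 24 h.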

[10] = Oral bioavailability in Sprague-Dawley rat at 50 mg/kg measured upto 24 hrs by HPLC/UV analysis; format: ADME, organism-based; conditions: in vivo; in short: as §1
[11] = tested on: BaF3; assay: Antiproliferative activity against mouse BaF3 cells expressing Tel-KDR-myc1.3 assessed as cell growth inhibition measured after 72 hrs by Alamar Blue assay; conditions: BaF3, 72 h
[12] = tested on: BaF3; assay: Antiproliferative activity against mouse BaF3 cells expressing Tel-FGFR3 assessed as cell growth inhibition measured after 72 hrs by Alamar Blue assay; conditions: BaF3, 72 h
[13] = Toxicity in C57BL/6jNpa mouse harbouring mouse B16-BL6 cells assessed as effect on animal behavior at 3 mg/kg, po qd administered started on day 7 post implantation measured after 21 days; format: organism-based; conditions: in vivo, 504 h, time 7-21 day; in short: as §3
[14] = Half-life in Sprague-Dawley rat at 3 mg/kg, iv measured upto 24 hrs by HPLC/UV analysis; format: ADME, organism-based; conditions: in vivo; in short: as §5
[15] = tested on: BaF3; assay: Antiproliferative activity against mouse BaF3 cells expressing Bcr-ABL assessed as cell growth inhibition measured after 72 hrs by Alamar Blue assay; conditions: BaF3, 72 h
[16] = tested on: BaF3; assay: Antiproliferative activity against mouse BaF3 cells expressing Tel-PDGFRbeta assessed as cell growth inhibition measured after 72 hrs by Alamar Blue assay; conditions: BaF3, 72 h
[17] = Toxicity in C57BL/6jNpa mouse harbouring mouse B16-BL6 cells assessed as effect on body weight at 3 mg/kg, po qd administered started on day 7 post implantation measured after 21 days; format: organism-based; conditions: in vivo, 504 h, time 7-21 day; in short: as §4
[18] = tested on: HUVEC; assay: Antiproliferative activity against VEGF-stimulated HUVEC cells assessed as cell growth inhibition measured after 24 hrs by BrdUrd incorporation based spectrophotometric analysis; conditions: Homo sapiens
[19] = Toxicity in C57BL/6jNpa mouse harbouring mouse B16-BL6 cells assessed as effect on white blood cell count at 3 mg/kg, po qd administered started on day 7 post implantation measured after 21 days; format: organism-based; conditions: in vivo, 504 h, time 7-21 day; in short: as §4
[20] = Toxicity in C57BL/6jNpa mouse harbouring mouse B16-BL6 cells assessed as drug tolerability at 3 mg/kg, po qd administered started on day 7 post implantation measured after 21 days; format: organism-based; conditions: in vivo, 504 h, time 7-21 day; in short: as §3
[21] = Toxicity in C57BL/6jNpa mouse harbouring mouse B16-BL6 cells assessed as effect on red blood cell count at 3 mg/kg, po qd administered started on day 7 post implantation measured after 21 days; format: organism-based; conditions: in vivo, 504 h, time 7-21 day; in short: as §4
[22] = Tmax in Sprague-Dawley rat at 50 mg/kg, po measured upto 24 hrs by HPLC/UV analysis; format: ADME, organism-based; conditions: in vivo; in short: as §1
[23] = target: Vascular endothelial growth factor receptor 2 (Mus musculus, UniProt P35918); assay: Inhibition of mouse recombinant GST-fused VEGFR2 kinase domain expressed in baculovirus expression system using poly-Glu-Tyr (4:1) as substrate measured after 10 mins in presence of gamma-[33P]-ATP by scintillation counting analysis
Vascular endothelial growth factor receptor 2, sequence (P35918 whole entry, the tested form may be a part): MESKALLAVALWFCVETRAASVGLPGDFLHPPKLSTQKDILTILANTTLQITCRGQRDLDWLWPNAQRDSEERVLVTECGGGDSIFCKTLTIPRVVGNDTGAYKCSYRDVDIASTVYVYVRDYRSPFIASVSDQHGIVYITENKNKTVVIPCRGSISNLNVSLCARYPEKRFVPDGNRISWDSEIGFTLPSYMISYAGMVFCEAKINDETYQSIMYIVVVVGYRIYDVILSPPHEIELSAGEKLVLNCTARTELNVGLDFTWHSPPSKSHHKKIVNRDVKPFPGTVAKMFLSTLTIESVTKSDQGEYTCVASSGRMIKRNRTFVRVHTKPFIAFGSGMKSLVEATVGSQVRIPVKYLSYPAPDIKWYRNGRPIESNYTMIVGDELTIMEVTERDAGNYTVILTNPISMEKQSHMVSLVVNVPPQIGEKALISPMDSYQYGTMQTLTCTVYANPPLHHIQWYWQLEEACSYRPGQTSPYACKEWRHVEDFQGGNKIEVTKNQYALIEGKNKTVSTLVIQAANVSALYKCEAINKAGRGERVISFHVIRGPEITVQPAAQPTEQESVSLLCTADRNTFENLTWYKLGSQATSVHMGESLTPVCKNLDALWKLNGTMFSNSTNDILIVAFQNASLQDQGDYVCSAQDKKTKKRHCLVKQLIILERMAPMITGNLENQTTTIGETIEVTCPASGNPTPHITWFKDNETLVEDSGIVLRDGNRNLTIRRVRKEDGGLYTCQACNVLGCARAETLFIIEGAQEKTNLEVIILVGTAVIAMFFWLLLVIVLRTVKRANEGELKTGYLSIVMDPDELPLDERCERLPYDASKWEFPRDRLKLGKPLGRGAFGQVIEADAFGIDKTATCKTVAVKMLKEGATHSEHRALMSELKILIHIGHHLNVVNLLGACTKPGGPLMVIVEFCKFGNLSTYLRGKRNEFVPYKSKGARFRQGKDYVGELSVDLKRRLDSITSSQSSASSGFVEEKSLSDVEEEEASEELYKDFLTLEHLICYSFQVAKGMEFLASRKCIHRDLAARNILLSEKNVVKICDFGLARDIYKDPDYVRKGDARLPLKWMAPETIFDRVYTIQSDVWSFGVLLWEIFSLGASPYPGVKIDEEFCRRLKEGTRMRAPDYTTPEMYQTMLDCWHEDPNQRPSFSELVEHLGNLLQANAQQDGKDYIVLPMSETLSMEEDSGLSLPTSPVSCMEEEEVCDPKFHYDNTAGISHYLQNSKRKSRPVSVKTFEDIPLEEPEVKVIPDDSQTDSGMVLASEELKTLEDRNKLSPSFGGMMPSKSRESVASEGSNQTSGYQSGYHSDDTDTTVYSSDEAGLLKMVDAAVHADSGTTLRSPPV
In short: (§6)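 GST-fused kinase domains were expressed in baculovirus and purified on glutathione-Sepharose. 10 min at ambient temperature, stopped with EDTA. Filter binding and scintillation counting. IC50 by linear regression of percent inhibition.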

[24] = Toxicity in C57BL/6jNpa mouse harbouring mouse B16-BL6 cells assessed as effect on hematocrit levels at 3 mg/kg, po qd administered started on day 7 post implantation measured after 21 days; format: organism-based; conditions: in vivo, 504 h, time 7-21 day; in short: as §4
[25] = tested on: B16-BL6; assay: Antitumor activity against mouse B16-BL6 cells implanted in C57BL/6jNpa mouse assessed as primary tumor growth inhibition by measuring T/C ratio at 3 mg/kg, po qd administered started on day 7 post implantation measured after 21 days; format: functional; conditions: time 7-21 day; in short: as §2
[26] = target: Vascular endothelial growth factor receptor 1 (Homo sapiens, UniProt P17948); assay: Inhibition of human recombinant GST-fused VEGFR1 kinase domain transphosphorylation expressed in baculovirus expression system using poly-Glu-Tyr (4:1) as substrate measured after 10 mins in presence of gamma-[33P]-ATP by scintillation counting analysis; in short: as §6
Vascular endothelial growth factor receptor 1, sequence (P17948 whole entry, the tested form may be a part): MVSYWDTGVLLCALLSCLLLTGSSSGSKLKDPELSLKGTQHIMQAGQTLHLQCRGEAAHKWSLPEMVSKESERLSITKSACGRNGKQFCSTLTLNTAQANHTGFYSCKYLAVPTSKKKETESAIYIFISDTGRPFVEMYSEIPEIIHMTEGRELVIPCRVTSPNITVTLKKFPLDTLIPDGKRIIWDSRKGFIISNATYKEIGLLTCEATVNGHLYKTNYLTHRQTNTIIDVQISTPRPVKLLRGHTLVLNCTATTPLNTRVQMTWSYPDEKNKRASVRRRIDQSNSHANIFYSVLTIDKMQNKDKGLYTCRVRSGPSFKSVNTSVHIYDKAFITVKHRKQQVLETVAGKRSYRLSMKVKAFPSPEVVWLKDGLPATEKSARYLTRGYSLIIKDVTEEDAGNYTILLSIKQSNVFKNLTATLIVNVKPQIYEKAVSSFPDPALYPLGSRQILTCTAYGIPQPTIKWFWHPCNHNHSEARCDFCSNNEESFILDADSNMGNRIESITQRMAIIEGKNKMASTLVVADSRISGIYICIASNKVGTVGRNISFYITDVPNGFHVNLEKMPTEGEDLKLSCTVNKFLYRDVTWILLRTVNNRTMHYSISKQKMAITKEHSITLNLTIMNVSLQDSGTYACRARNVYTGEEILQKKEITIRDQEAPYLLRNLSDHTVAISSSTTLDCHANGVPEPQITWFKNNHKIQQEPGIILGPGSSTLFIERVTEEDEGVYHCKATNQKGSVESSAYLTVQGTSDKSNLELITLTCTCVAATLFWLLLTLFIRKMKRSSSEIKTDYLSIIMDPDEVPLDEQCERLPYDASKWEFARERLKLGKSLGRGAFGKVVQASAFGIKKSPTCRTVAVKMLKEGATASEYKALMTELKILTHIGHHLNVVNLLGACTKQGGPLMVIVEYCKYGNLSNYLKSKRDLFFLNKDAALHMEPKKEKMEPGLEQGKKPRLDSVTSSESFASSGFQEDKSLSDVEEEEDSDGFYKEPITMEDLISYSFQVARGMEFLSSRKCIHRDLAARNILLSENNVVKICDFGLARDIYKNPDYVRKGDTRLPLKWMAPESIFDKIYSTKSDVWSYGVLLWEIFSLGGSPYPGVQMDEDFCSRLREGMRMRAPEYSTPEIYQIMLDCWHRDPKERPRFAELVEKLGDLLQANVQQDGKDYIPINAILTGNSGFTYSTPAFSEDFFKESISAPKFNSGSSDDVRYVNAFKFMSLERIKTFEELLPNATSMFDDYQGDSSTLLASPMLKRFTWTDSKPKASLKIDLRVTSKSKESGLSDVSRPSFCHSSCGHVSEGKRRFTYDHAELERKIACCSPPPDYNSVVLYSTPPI

[27] = tested on: HUVEC; assay: Antiproliferative activity against bFGF-stimulated HUVEC cells assessed as cell growth inhibition measured after 24 hrs by BrdUrd incorporation based spectrophotometric analysis; conditions: Homo sapiens

Structure (SMILES) | Cmax/dose [1] | IC50 [2] | inhibition in vivo at 3 mg/kg [3] | IC50 [4] | IC50 [5] | Activity [6] | Activity [7] | IC50 [8] | IC50 [11] | IC50 [12] | Activity [13] | IC50 [15] | IC50 [16] | Activity [17] | IC50 [18] | Activity [20] | IC50 [23] | T/C [25] | IC50 [26] | IC50 [27] | other results
Nc1cc(Oc2ccc3c(C(=O)Nc4cccc(C(F)(F)F)c4)cccc3c2)ncn1 | 0.05 µmol/L | > 10 µM | 54% | 8 µM | > 10 µM | Non-Toxic | Non-Toxic | 9 nM | 2 nM | 2.28 µM | Non-Toxic | 9.5 µM | 4 nM | Non-Toxic | 1.7 nM | Non-Toxic | 37 nM | 0.22 | 81 nM | > 3000 nM | clearance [9]: 3 mL/min/kg; bioavailability [10]: 5%; half-life [14]: 246 min; Activity [19]: Non-Toxic; Activity [21]: Non-Toxic; Tmax [22]: 4 h; Activity [24]: Non-Toxic
O=C(Nc1cccc(C(F)(F)F)c1)c1cccc2cc(Oc3cc(CO)ncn3)ccc12 [BFH-772] |  | > 10 µM | 54% | > 10 µM | 7.2 µM |  | Non-Toxic | 104 nM | 2 nM | 6.54 µM | Non-Toxic | 7.5 µM | 27 nM | Non-Toxic | < 0.01 nM | Non-Toxic | 1500 nM | 0.26 | 1700 nM | > 3000 nM | 
Nc1cc(Oc2ccc3c(C(=O)Nc4ccc(F)c(C(F)(F)F)c4)cccc3c2)ncn1 | 0.08 µmol/L | > 10 µM | 54% | 7.8 µM | > 10 µM | Non-Toxic | Non-Toxic | 40 nM | 5 nM | 2.66 µM | Non-Toxic | > 10 µM | 10 nM | Non-Toxic | 0.003 nM | Non-Toxic | 125 nM | 0.34 | 333 nM | 206 nM | clearance [9]: 0.833 mL/min/kg; bioavailability [10]: 9%; half-life [14]: 1100 min; Activity [19]: Non-Toxic; Activity [21]: Non-Toxic; Tmax [22]: 8 h; Activity [24]: Non-Toxic
Nc1nccc(Oc2ccc3c(C(=O)Nc4ccc(F)c(C(F)(F)F)c4)cccc3c2)n1 | 0.07 µmol/L | > 10 µM | 54% | 8.51 µM | 8.9 µM | Non-Toxic | Non-Toxic | 226 nM | 9 nM | 8.26 µM | Non-Toxic | > 10 µM | 16 nM | Non-Toxic | 0.077 nM | Non-Toxic | 320 nM | 0.1 | 223 nM | > 10 nM | clearance [9]: 2.83 mL/min/kg; bioavailability [10]: 9%; half-life [14]: 960 min; Activity [19]: Non-Toxic; Activity [21]: Non-Toxic; Tmax [22]: 5 h; Activity [24]: Non-Toxic
Nc1nccc(Oc2ccc3c(C(=O)Nc4cccc(C(F)(F)F)c4)cccc3c2)n1 |  | > 10 µM | 54% | > 10 µM | > 10 µM |  | Non-Toxic | 152 nM | 4 nM | 8.27 µM | Non-Toxic | 4.75 µM | 9 nM | Non-Toxic | 0.12 nM | Non-Toxic | 165 nM | 0.46 | 820 nM | > 3000 nM | 
